From ChEMBL document CHEMBL1138018, “Discovery and SAR of 2-aminothiazole inhibitors of cyclin-dependent kinase 5/p25 as a potential treatment for Alzheimer's disease” (Bioorg Med Chem Lett, 2004)
pIC50: −log10 of the molar value.

Assays:
[1] = Ratio of inhibition of cyclin dependant kinase 2-cyclin E to that of cyclin-dependent kinase 5
Outline: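 Selectivity is the cdk2/cyclin E IC50 divided by the cdk5/p25 IC50 (k2/k5). Both IC50s came from six-point triplicate dose–response curves in scintillation proximity assays run at the same final ATP concentration.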

[2] = target: T1, Cyclin-dependent kinase 2/cyclin E1 (Homo sapiens, UniProt P24941); assay: Concentration required for inhibition of cyclin dependant kinase 2-cyclin E was measured by scintillation proximity assay; format: protein-complex assay
Outline: (§1)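 Kinase activity was read by scintillation proximity assay against cdk5/p25 and cdk2/cyclin E, with the same final ATP concentration in both assays. ATP Km was measured separately for each enzyme. Each IC50 came from a six-point dose–response curve run in triplicate.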

[3] = target: Cyclin-dependent kinase 5 (Homo sapiens, UniProt Q00535); assay: Concentration required for inhibition of cyclin-dependent kinase 5 was measured by scintillation proximity assay; outline: as §1
[4] = target: T1, Cyclin-dependent kinase 2/cyclin E1; assay: Concentration required for 50% inhibition of cyclin dependant kinase 2-cyclin E was measured by scintillation proximity assay; format: protein-complex assay; outline: as §1

Sequence of Cyclin-dependent kinase 5 (Q00535 whole entry): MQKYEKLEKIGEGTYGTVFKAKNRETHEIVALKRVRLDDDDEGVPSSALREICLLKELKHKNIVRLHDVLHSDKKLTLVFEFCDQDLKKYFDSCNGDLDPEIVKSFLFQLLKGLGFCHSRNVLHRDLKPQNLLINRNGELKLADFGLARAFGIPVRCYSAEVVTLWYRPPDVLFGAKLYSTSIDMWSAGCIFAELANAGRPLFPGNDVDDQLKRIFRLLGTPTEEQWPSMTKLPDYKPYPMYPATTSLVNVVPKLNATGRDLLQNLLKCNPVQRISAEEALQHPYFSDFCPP

Ratio [1]	pIC50 [2]	pIC50 [3]	pIC50 [4]	SMILES
2.2	7.59	7.89		Cc1cc2ncn(CC(=O)Nc3ncc(C4CCC4)s3)c2cc1C
2.4	6.81	7.19		O=C(Cc1ccccc1)Nc1ncc(C2CCCC2)s1
2.1	7.00	7.32		O=C(Cn1ccc2ccccc21)Nc1ncc(C2CCC2)s1
1.3	7.80	7.92		Cc1nc2ccc(CC(=O)Nc3ncc(C4CCC4)s3)cc2s1
3.4	6.19	6.72		O=C(Nc1ncc(C2CCC2)s1)Nc1cccc2c[nH]nc12
3.8	6.78	7.36		O=C(Nc1ccc2ncccc2c1)Nc1ncc(C2CCC2)s1
4.7	7.48	8.15		O=C(Cc1ccc2[nH]cnc2c1)Nc1ncc(C2CCC2)s1
2.5	7.40	7.80		O=C(Cc1c[nH]c2ccccc12)Nc1ncc(C2CCC2)s1
2.6	7.59	8.00		O=C(Cc1ccc2ncccc2c1)Nc1ncc(C2CCC2)s1
5.4	7.15	7.89		O=C(Cc1cccc2cnccc12)Nc1ncc(C2CCC2)s1
3	7.13	7.60		O=C(Cc1ccccc1)Nc1ncc(C2CCC2)s1
2.6	6.00	6.41		O=C(Cc1ccccc1)Nc1ncc(C2CCCCC2)s1

More lines, now with the values behind:

SMILES	Ratio [1]	pIC50 [2]	pIC50 [3]	pIC50 [4]
CC(C)c1cnc(NC(=O)c2ccccc2)s1	0.9		5.94	5.99
O=C(Cc1ccccc1)Nc1ncc(C2=CCCC2)s1	1	5.19	5.19	
CC(C)c1cnc(NC(=O)C(=O)c2ccccc2)s1	2.1		5.34	5.01
CC(C)c1cnc(NC(=O)Cc2ccccc2)s1	1.5		7.19	7.01
CC(C)C(=O)Nc1ncc(C(C)C)s1	1	6.50	6.49	
O=C(Nc1ccc2cnccc2c1)Nc1ncc(C2CCC2)s1	4	6.75	7.36	
CN(C)c1cnc(NC(=O)Cc2ccccc2)s1	1.2	5.32	5.40	
O=C(Nc1ncc(C2CCC2)s1)Nc1cccc2nn[nH]c12		6.97	7.39	
CSc1cnc(NC(=O)Cc2ccccc2)s1	1.2	6.98	7.04	
CC(=O)c1cnc(NC(=O)Cc2ccccc2)s1	0.6	5.34	5.12	
CCCCCc1cnc(NC(=O)Cc2ccccc2)s1	1.2	5.39	5.49	
O=C(Cc1ccccc1)Nc1ncc(Br)s1	0.5	6.32	6.05	
O=C(Nc1ncc(C2CCC2)s1)Nc1cccc2ncccc12	3.3	7.37	7.89	
O=C(Nc1ncc(C2CCC2)s1)Nc1cccc2cnccc12	12	7.02	8.10	
CCc1cnc(NC(=O)Cc2ccccc2)s1	0.7		6.21	6.39
CC(C)c1cnc(NC(=O)Oc2ccccc2)s1	0.6		5.80	6.01
O=C(Nc1ncc(C2CCC2)s1)Nc1cccc2ccncc12	11	7.26	8.30	
O=C(Nc1ncc(C2CCC2)s1)Nc1cccc2[nH]nnc12	2.6			
CC(C)c1cnc(NC(=O)Nc2ccccc2)s1	2.6		6.99	6.58
O=C(Nc1ccccc1)Nc1ncc(C2CCC2)s1	1.6	6.54	6.74	
O=C(Cc1ccccc1)Nc1ncc(-c2ccccc2)s1	1.3	5.70	5.80	
